Six compounds from paper PMC3181126 (Journal of medicinal chemistry, 2011) can be followed below.

Where “and” joins values, the source holds several entries; their conditions need not be identical. Equal values may be shown once.

The subject of series [1] is BxPC3 cells. The series is described as follows: Competition of compound 16 by σ2 agonists, flow cytometry. In kind it is cell-based, human. Conditions: preloading 45 min at increasing concentrations, then 16 (25 nM) 45 min. For orientation: A flow cytometer gives signals particle by particle.
Series [2] has as its system BxPC3 cells. Description: Cell viability at increasing seeding density. It is filed as cell-based, human. Conditions: 100 μM, seeding density 1 × 10^5 to 9 × 10^5.
Series [3] is described as follows: Fluorescence spectroscopy. It is filed as physicochemical. Conditions: for Φ (quantum yield): standard quinine sulfate; for excitation peaks (λexc): approximate values, solvent not stated. Summed up:
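Spectra taken in EtOH, CHCl3 and PBS on free bases (hydrochlorides also in EtOH/PBS), with 10 nm excitation/emission bandpass. Emission scanned 300–700 nm; excitation scanned 250–450 or 300–550 nm by compound. Quantum yield was relative to a quinine sulfate standard (reference value 0.546), with absorbance below 0.2 at 347 nm. Spectra were instrument-corrected and integrated, and a refractive-index correction applied.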

Series [4] is described as follows: Molar extinction coefficient. It is filed as physicochemical. Particulars: EtOH solutions. Summed up:
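Absorbance spectra (200–600 nm) of test compound in EtOH at 1–100 μM, in 1 cm quartz cuvettes. ε was obtained by fitting Beer's law to absorbance at the excitation wavelength. Measurements were repeated twice.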

The next series addresses T1, σ2 receptor (Rattus norvegicus, UniProt Q5U3Y7).
T1 sequence (Q5U3Y7 1-176): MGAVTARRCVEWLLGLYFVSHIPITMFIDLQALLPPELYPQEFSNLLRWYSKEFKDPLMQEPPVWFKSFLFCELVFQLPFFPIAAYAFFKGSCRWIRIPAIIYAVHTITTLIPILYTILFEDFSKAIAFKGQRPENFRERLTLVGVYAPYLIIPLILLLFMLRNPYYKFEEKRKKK
Description: σ2 receptor radioligand binding, [3H]DTG with. Particulars: from Ki σ1 (guinea-pig brain) and Ki σ2 (rat liver).

On to `COc1cccc2c1CCCC2CCCN1CCN(C2CCCCC2)CC1` (stereo not shown) [compound 1, 1-cyclohexyl-4-[3-(5-methoxy-1,2,3,4-tetrahydronaphthalen-1-yl)propyl]piperazine], for which the “effect on mean fluorescence intensity of 16” value in the series with BxPC3 cells [1] is on record as “decreased the mean fluorescence intensity of 16”. In addition, the “cell death versus cell density” value in the series with BxPC3 cells [2] is “decreased cell death as the density increased”.

Turning to `COc1cccc2c1CCCC2CCCN1CCN(C2CCN(CCCCCCNc3ccc([N+](=O)[O-])c4nonc34)CC2)CC1` (stereo not shown) [compound 7, 6-[4-[4-[3-(5-Methoxy-1,2,3,4-tetrahydronaphthalen-1-yl]propyl]piperazin-1-yl]piperidino]-N-(7-nitro-2,1,3-benzoxadiazol-4-yl)hexanamine], in series [3] (CHCl3), the λem is 515 nm, the λexc stood at 450 nm and the “Φ (quantum yield)” value was determined as 0.17. For the same compound, in series [3] (EtOH, free bases), the λem turned out to be 520 nm, the λexc was 476 nm and the “Φ (quantum yield)” value came out at 0.08. In series [3] (PBS, free bases), this compound came in with a λem of 535 nm and a λexc of 480 nm. The “ε (molar extinction coefficient)” value in series [4] was 14391 L/mol/cm.

Regarding `COc1cccc2c1CCCC2CCCN1CCN(C2CCN(CCCCCCNS(=O)(=O)c3cccc4c(N(C)C)cccc34)CC2)CC1` (stereo not shown) [compound 8, 5-Dimethylaonaphthalene-1-sulfonic acid 6-[4-[4-[3-(5-methoxy-1,2,3,4-tetrahydronaphthalen-1-yl)propyl]piperazin-1-yl]piperidino]hexanamide], the λem in series [3] (CHCl3) worked out at 490 nm; in series [3] (EtOH, free bases), 507 nm; in series [3] (PBS, free bases) it was 510 nm. For the same compound, the λexc in series [3] (CHCl3) is on record as 346 nm; in series [3] (EtOH, free bases) it was 335 nm; in series [3] (PBS, free bases), 340 nm. Besides, the “Φ (quantum yield)” value in series [3] (CHCl3) is given as 0.32; in series [3] (EtOH, free bases), 0.29. Besides, the “excitation peaks (λexc)” value in series [3] was ~ 335 nm and ~ 450 nm. In series [4], the “ε (molar extinction coefficient)” value was 2600 L/mol/cm.

In the case of `O=[N+]([O-])c1ccc(NCCOCCOc2cccc3c2CCCC3CCCN2CCN(C3CCCCC3)CC2)c2nonc12` (stereo not shown) [compound 17, 2-[2-[5-[3-(4-Cyclohexylpiperazin-1-yl)propyl]-5,6,7,8-tetrahydronaphthalen-1-yloxy]ethoxy]-N-(7-nitro-2,1,3-benzoxadiazol-4-yl)ethanamine], in series [3] (CHCl3), the λem worked out at 512 nm, the λexc is 450 nm and the “Φ (quantum yield)” value is on record as 0.18. In series [3] (EtOH, free bases), the λem is recorded as 520 nm, the λexc worked out at 465 nm and the “Φ (quantum yield)” value is 0.04. In series [3] (PBS, free bases), the λem amounted to 520 nm and the λexc amounted to 460 nm. The “excitation peaks (λexc)” value in series [3] was ~ 335 nm and ~ 450 nm. Moreover, the “ε (molar extinction coefficient)” value in series [4] came out at 6544 L/mol/cm.

For the compound `CN(C)c1cccc2c(S(=O)(=O)NCCCCCCOc3cccc4c3CCCC4CCCN3CCN(C4CCCCC4)CC3)cccc12` (stereo not shown) [compound 18, 5-Dimethylaonaphthalene-1-sulfonic acid 6-[5-[3-(4-cyclohexylpiperazin-1-yl)propyl]-5,6,7,8-tetrahydronaphthalen-1-yloxy]hexanamide], the “σ2 versus σ1 selectivity” value on σ2 receptor is “did not show any σ2 versus σ1 selectivity”. Further, in series [3] (CHCl3), the λem was determined as 490 nm, the λexc amounted to 340 nm and the “Φ (quantum yield)” value was determined as 0.30. In addition, in series [3] (EtOH, free bases), the λem is 507 nm, the λexc is recorded as 335 nm and the “Φ (quantum yield)” value is reported as 0.20. Also, in series [3] (PBS, free bases), the λem worked out at 485 nm and the λexc was 345 nm. For the same compound, the “ε (molar extinction coefficient)” value in series [4] is 4000 L/mol/cm.

`Fc1cccc(F)c1[C@H]1CC[C@@H](N2CCN(C3CCCCC3)CC2)CC1` [compound 20, cis-1-cyclohexyl-4-[4-(2,6-difluorophenyl)cyclohexyl]piperazine]: in the series on BxPC3 cells [1], the “effect on mean fluorescence intensity of 16” value is on record as “decreased the mean fluorescence intensity of 16”. Further, the “cell death versus cell density” value with BxPC3 cells [2] is given as “decreased cell death as the density increased”.
